Reference: ChEMBL document CHEMBL1255514, “Discovery of 8-azabicyclo[3.2.1]octan-3-yloxy-benzamides as selective antagonists of the kappa opioid receptor. Part 1” (Bioorg Med Chem Lett, 2010)

Assays:
[1] = target: T1, Kappa-type opioid receptor (Homo sapiens, UniProt P41145); assay: Antagonist activity at human kappa opioid receptor assessed as inhibition of dynorphin A-induced [35S]GTPgammaS binding; type: functional
[2] = target: Mu-type opioid receptor (Homo sapiens, UniProt P35372); assay: Antagonist activity at human mu opioid receptor assessed as inhibition of DAMGO-stimulated [35S]GTPgammaS binding; type: functional
Sequence of Mu-type opioid receptor (P35372 whole entry): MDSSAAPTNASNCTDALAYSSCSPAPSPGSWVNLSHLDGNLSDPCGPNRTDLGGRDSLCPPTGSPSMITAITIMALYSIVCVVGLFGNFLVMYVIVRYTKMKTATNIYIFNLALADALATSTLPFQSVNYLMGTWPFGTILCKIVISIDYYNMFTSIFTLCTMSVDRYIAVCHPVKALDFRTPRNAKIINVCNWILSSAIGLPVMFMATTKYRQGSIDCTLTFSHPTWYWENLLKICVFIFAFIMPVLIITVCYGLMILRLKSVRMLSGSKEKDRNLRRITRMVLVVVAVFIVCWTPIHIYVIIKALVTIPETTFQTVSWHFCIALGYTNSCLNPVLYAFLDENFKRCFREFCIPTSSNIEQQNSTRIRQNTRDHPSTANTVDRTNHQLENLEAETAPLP

[3] = target: Delta-type opioid receptor (Homo sapiens, UniProt P41143); assay: Antagonist activity at human delta opioid receptor assessed as inhibition of SNC80-stimulated [35S]GTPgammaS binding; type: functional
Sequence of Delta-type opioid receptor (P41143 whole entry): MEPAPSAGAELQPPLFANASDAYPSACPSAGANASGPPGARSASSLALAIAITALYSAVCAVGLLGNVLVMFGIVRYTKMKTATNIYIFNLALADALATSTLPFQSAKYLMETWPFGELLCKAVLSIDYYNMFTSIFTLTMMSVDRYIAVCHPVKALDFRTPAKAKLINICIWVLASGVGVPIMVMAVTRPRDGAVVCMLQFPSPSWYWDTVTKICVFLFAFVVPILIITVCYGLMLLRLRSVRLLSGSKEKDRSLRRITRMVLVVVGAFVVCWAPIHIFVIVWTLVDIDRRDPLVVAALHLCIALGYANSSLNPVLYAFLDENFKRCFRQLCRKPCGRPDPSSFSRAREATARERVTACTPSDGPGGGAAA

[4] = target: Voltage-gated inwardly rectifying potassium channel KCNH2 (Homo sapiens, UniProt Q12809)
Sequence of Voltage-gated inwardly rectifying potassium channel KCNH2 (Q12809 whole entry): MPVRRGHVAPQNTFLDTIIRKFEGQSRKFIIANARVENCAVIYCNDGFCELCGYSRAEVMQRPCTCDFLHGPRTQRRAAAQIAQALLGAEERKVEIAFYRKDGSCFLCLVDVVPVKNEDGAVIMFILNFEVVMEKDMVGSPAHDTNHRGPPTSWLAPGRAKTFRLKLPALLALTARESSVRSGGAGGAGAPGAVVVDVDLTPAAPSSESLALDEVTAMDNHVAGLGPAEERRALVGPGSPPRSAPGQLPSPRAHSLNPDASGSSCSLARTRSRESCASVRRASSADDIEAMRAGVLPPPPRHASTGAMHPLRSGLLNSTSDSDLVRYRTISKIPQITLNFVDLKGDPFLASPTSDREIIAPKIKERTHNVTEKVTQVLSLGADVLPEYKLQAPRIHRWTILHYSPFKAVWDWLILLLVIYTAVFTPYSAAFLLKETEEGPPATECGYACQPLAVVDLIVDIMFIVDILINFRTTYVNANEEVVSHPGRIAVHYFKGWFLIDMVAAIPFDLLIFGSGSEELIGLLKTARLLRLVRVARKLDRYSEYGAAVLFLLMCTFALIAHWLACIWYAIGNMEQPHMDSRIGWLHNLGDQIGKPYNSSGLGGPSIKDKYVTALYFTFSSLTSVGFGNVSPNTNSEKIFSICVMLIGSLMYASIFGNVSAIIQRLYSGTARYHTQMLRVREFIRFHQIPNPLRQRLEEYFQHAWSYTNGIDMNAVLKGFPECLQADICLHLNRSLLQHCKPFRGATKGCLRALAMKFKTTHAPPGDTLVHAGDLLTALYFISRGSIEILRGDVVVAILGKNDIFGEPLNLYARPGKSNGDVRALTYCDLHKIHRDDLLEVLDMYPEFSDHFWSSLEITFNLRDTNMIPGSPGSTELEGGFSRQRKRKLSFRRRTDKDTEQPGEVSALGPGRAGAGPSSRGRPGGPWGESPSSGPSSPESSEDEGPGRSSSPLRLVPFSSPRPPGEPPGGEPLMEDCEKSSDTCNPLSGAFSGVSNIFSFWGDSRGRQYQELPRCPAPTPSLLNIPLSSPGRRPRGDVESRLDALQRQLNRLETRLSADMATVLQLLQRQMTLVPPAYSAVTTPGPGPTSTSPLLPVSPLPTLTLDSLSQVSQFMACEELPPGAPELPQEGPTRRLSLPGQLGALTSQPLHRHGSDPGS

[5] = target: T1, Kappa-type opioid receptor; assay: Binding affinity to kappa opioid receptor
[6] = Intrinsic clearance in human liver microsomes; type: ADME, Microsome
Summary of the method: (§1)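 Standard liver microsomal stability protocol using human or rat liver microsomes; intrinsic clearance expressed per mg microsomal protein per minute.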

[7] = Intrinsic clearance in rat liver microsomes; type: ADME, Microsome; summary of the method: as §1
[8] = Apparent permeability from apical to basolateral side of MDCK cells expressing MDR1; type: ADME, cell-based, Canis lupus familiaris; conditions: dog
Summary of the method: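 MDCK cells stably expressing human MDR1 P-glycoprotein grown as monolayer; apical-to-basolateral transport rate reported in nm/s.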

[9] = test system: Plasma; assay: Fraction unbound in rat plasma; type: ADME, cell-free
[10] = Clearance in Sprague-Dawley rat at 2 umol/kg, iv; type: ADME, organism-based; conditions: in vivo
[11] = Half life in Sprague-Dawley rat at 2 umol/kg, iv; type: ADME, organism-based; conditions: in vivo
[12] = Volume of distribution at steady state in Sprague-Dawley rat at 2 umol/kg, iv; type: ADME, organism-based; conditions: in vivo, read-out: Vdss
[13] = Oral bioavailability in Sprague-Dawley rat at 6 umol/kg, po; type: ADME, organism-based; conditions: in vivo
[14] = Ratio of drug level in brain to plasma in Sprague-Dawley rat at 5 umol/kg, iv; type: ADME, organism-based; conditions: brain and plasma, read-out: BPR
Summary of the method: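 Total brain and plasma concentrations measured 2 h after a 5 µmol/kg intravenous infusion in rats; brain/plasma ratio calculated.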

[15] = test system: Rattus norvegicus; assay: Antidiuretic activity against U50488-induced diuresis in sc dosed Sprague-Dawley rat; type: functional; conditions: Urine, read-out: ID50 (the source's name)

T1 sequence (P41145 whole entry): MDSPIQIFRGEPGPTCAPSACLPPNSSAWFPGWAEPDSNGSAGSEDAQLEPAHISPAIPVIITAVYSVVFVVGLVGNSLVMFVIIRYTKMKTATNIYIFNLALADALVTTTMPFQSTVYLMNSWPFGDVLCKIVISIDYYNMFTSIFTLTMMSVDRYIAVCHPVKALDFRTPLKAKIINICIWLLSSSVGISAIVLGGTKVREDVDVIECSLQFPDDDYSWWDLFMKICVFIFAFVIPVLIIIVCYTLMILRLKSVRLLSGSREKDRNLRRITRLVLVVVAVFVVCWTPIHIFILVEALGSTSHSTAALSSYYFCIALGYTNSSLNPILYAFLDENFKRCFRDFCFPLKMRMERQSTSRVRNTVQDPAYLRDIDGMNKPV

## NC(=O)c1cccc(O[C@@H]2C[C@H]3CC[C@@H](C2)N3CC(=O)N2CCCC2)c1
[1]
  IC50: 3.41 µM
[2]
  IC50: 21.1 µM
[3]
  IC50: > 30 µM
[4]
  IC50: > 33 µM

## Cc1ccc([C@@H](C)N2[C@@H]3CC[C@H]2C[C@H](Oc2cccc(C(N)=O)c2)C3)s1
[1]
  IC50: 0.111 µM

## CC(c1ccccc1)N1[C@@H]2CC[C@H]1C[C@H](Oc1cccc(C(N)=O)c1)C2 (stereo partly specified)
[1]
  IC50: 1 µM
[2]
  IC50: 19.8 µM

## Cc1ccc(C(C)N2[C@@H]3CC[C@H]2C[C@H](Oc2cccc(C(N)=O)c2)C3)s1 (stereo partly specified)
[1]
  IC50: 0.355 µM

## NC(=O)c1cccc(O[C@@H]2C[C@H]3CC[C@@H](C2)N3CCc2ccccc2)c1
[1]
  IC50: 0.754 µM
[2]
  IC50: 0.424 µM
[3]
  IC50: 2.15 µM

## Cc1ccc(CN2[C@@H]3CC[C@H]2C[C@H](Oc2cccc(C(N)=O)c2)C3)o1
[1]
  IC50: 0.386 µM
[2]
  IC50: 10.9 µM
[3]
  IC50: 22 µM

## C[C@H](c1ccnc(Cl)c1)N1[C@@H]2CC[C@H]1C[C@H](Oc1cccc(C(N)=O)c1)C2
[1]
  IC50: 0.307 µM
[2]
  IC50: 22.9 µM

## NC(=O)c1cccc(O[C@@H]2C[C@H]3CC[C@@H](C2)N3C2CCCc3ccccc32)c1 (stereo partly specified)
[1]
  IC50: 2.19 µM
[2]
  IC50: 22.7 µM

## C[C@H](c1ccccc1)N1[C@@H]2CC[C@H]1C[C@H](Oc1cccc(C(N)=O)c1)C2
[1]
  IC50: 0.683 µM
[2]
  IC50: > 24.4 µM

## CC(c1ccncc1)N1[C@@H]2CC[C@H]1C[C@H](Oc1cccc(C(N)=O)c1)C2 (stereo partly specified)
[2]
  IC50: > 30 µM

## NC(=O)c1cccc(O[C@@H]2C[C@H]3CC[C@@H](C2)N3C2(c3ccccc3)CC2)c1
[1]
  IC50: 24.2 µM
[2]
  IC50: > 30 µM

## Cc1ccc(CN2[C@@H]3CC[C@H]2C[C@H](Oc2cccc(C(N)=O)c2)C3)cc1
[1]
  IC50: 0.049 µM
[2]
  IC50: 0.482 µM
[3]
  IC50: 10.9 µM

## NC(=O)c1cccc(O[C@@H]2C[C@H]3CC[C@@H](C2)N3Cc2ccccn2)c1
[1]
  IC50: 3.16 µM
[2]
  IC50: 19 µM
[3]
  IC50: > 30 µM
[4]
  IC50: 1.9 µM

## CC(C)[C@@H](CN1CC[C@@](C)(c2cccc(O)c2)[C@@H](C)C1)NC(=O)[C@H]1Cc2ccccc2CN1
[1]
  IC50: 0.0005 µM
[2]
  IC50: 0.041 µM
[3]
  IC50: 1.28 µM
[5]
  Ki: 0.0003 µM

## COc1cccc([C@@H](C)N2[C@@H]3CC[C@H]2C[C@H](Oc2cccc(C(N)=O)c2)C3)c1
[1]
  IC50: 0.046 µM
[2]
  IC50: 1.05 µM

## Cn1cc(CN2[C@@H]3CC[C@H]2C[C@H](Oc2cccc(C(N)=O)c2)C3)cn1
[1]
  IC50: 0.524 µM
[2]
  IC50: 9.43 µM
[3]
  IC50: > 27.3 µM

## CS(=O)(=O)Cc1ccc(CN2[C@@H]3CC[C@H]2C[C@H](Oc2cccc(C(N)=O)c2)C3)cc1
[1]
  IC50: 0.039 µM
[2]
  IC50: 0.576 µM
[3]
  IC50: 5.39 µM

## Cc1ccccc1C(C)N1[C@@H]2CC[C@H]1C[C@H](Oc1cccc(C(N)=O)c1)C2 (stereo partly specified)
[1]
  IC50: 0.846 µM
[2]
  IC50: 16.8 µM

## Cc1ccc(CN2[C@@H]3CC[C@H]2C[C@H](Oc2cccc(C(N)=O)c2)C3)s1
[6]
  microsomal CLint: 31 µL/min/mg
[7]
  microsomal CLint: 379 µL/min/mg
[8]
  Papp A→B: 130 nm/s
[9]
  PPB: 50%
[10]
  clearance: 6.78 L/h/kg
[11]
  half-life: 1 h
[12]
  Vd: 5.1 L/kg
[13]
  bioavailability: 1.7%
[14]
  Kp: 4
[15]
  ED50: 0.006 µmol/kg

## Cc1ccccc1CN1[C@@H]2CC[C@H]1C[C@H](Oc1cccc(C(N)=O)c1)C2
[2]
  IC50: 17.6 µM
[3]
  IC50: > 30 µM

## NC(=O)c1cccc(OC2CCN(CC3CC3)CC2)c1
[1]
  IC50: 28.2 µM
[5]
  Ki: 0.146 µM

## NC(=O)c1cccc(O[C@@H]2C[C@H]3CC[C@@H](C2)N3C2CCCCC2)c1
[1]
  IC50: 1.13 µM
[2]
  IC50: 9.41 µM

## CN1[C@@H]2CC[C@H]1C[C@H](Oc1cccc(C(N)=O)c1)C2
[1]
  IC50: 12.6 µM

## C[C@@H](c1ccccc1)N1[C@@H]2CC[C@H]1C[C@H](Oc1cccc(C(N)=O)c1)C2
[1]
  IC50: 20.5 µM
[2]
  IC50: > 30 µM

## NC(=O)c1cccc(O[C@@H]2C[C@H]3CC[C@@H](C2)N3Cc2ccc3c(c2)OCO3)c1
[1]
  IC50: 0.011 µM
[2]
  IC50: 0.307 µM
[3]
  IC50: 4.84 µM

## NC(=O)c1cccc(O[C@@H]2C[C@H]3CC[C@@H](C2)N3CC2CC2)c1
[1]
  IC50: 6.69 µM
[2]
  IC50: > 30 µM
[3]
  IC50: > 30 µM

## NC(=O)c1cccc(O[C@@H]2C[C@H]3CC[C@@H](C2)N3Cc2cccnc2)c1
[1]
  IC50: 0.431 µM
[2]
  IC50: 2.89 µM
[3]
  IC50: > 21.9 µM

## NC(=O)c1cccc(O[C@@H]2C[C@H]3CC[C@@H](C2)N3Cc2ccncc2)c1
[3]
  IC50: > 24.7 µM

## NC(=O)c1cccc(O[C@@H]2C[C@H]3CC[C@@H](C2)N3CC(=O)Nc2ccccc2)c1
[1]
  IC50: 0.345 µM
[2]
  IC50: 0.253 µM
[3]
  IC50: 2.67 µM
[4]
  IC50: 0.72 µM

## NC(=O)c1cccc(O[C@@H]2C[C@H]3CC[C@@H](C2)N3CC2CCCCC2)c1
[6]
  microsomal CLint: < 4 µL/min/mg
[7]
  microsomal CLint: 196 µL/min/mg
[8]
  Papp A→B: 83 nm/s
[10]
  clearance: 11 L/h/kg
[11]
  half-life: 1 h
[12]
  Vd: 9.5 L/kg
[13]
  bioavailability: 1.8%
[14]
  Kp: 5

## O=C(Nc1cccc(NC(=O)c2cccc(N3CCOCC3)c2)c1)c1cccc(OC2CCN(CC3CC3)CC2)c1
[1]
  IC50: 0.077 µM
[2]
  IC50: > 30 µM
[3]
  IC50: > 30 µM
[8]
  Papp A→B: < 10 nm/s
[5]
  Ki: 0.0005 µM

## NC(=O)c1cccc(O[C@@H]2C[C@H]3CC[C@@H](C2)N3Cc2cccs2)c1
[1]
  IC50: 0.215 µM
[2]
  IC50: 9.36 µM
[3]
  IC50: > 30 µM
[4]
  IC50: 0.43 µM

## Cc1ccc([C@@H](C)N2[C@@H]3CC[C@H]2C[C@H](Oc2cccc(C(N)=O)c2)C3)cn1
[6]
  microsomal CLint: < 4 µL/min/mg
[7]
  microsomal CLint: 14 µL/min/mg
[8]
  Papp A→B: 91 nm/s
[9]
  PPB: 81%

## NC(=O)c1cccc(O[C@@H]2C[C@H]3CC[C@@H](C2)N3CCCc2ccccc2)c1
[1]
  IC50: 0.342 µM
[2]
  IC50: 0.659 µM
[3]
  IC50: 4 µM

## NC(=O)c1cccc(OC2CCN(Cc3ccccc3)CC2)c1
[1]
  IC50: 0.585 µM
[2]
  IC50: > 30 µM
[3]
  IC50: > 30 µM
[5]
  Ki: 0.075 µM

## CC(C)(c1ccccc1)N1[C@@H]2CC[C@H]1C[C@H](Oc1cccc(C(N)=O)c1)C2
[1]
  IC50: 13.3 µM
